{"data": "Assay results gathered from unrelated publications", "observed": "enzyme activity", "action": "inhibitor", "murC": "UDP-N-acetylmuramate--L-alanine ligase (murC, Escherichia coli K-12, UniProt P17952)", "BMP2K": "BMP-2-inducible protein kinase (BMP2K, Homo sapiens, UniProt Q9NSY1)", "ACVR2B": "Activin receptor type-2B (ACVR2B, Homo sapiens, UniProt Q13705)", "COQ8B": "Atypical kinase COQ8B, mitochondrial (COQ8B, Homo sapiens, UniProt Q96D53)", "note": "Compare with care: the assays were run in different laboratories."}
{"Structure (SMILES)": "O=[N+]([O-])c1cccc(COc2cccc(C=NNS(=O)(=O)c3ccc4ccccc4c3)c2)c1", "target": "murC", "test": "absorbance", "conditions": "50 µM", "remaining activity": "58%"}
{"Structure (SMILES)": "Brc1cnc(Nc2cccc(CN3CCOCC3)c2)nc1NCCc1c[nH]cn1", "target": "BMP2K", "test": "radiometric", "conditions": "1 µM", "remaining activity": "1%"}
{"Structure (SMILES)": "CC(C)(C)c1nc2c(s1)c1nc(N)ncc1c1ccc(NS(=O)(=O)c3c(F)cccc3F)c(F)c12", "target": "ACVR2B", "test": "radiometric", "conditions": "1 µM", "remaining activity": "88%"}
{"Structure (SMILES)": "Cc1nn(CC(F)(F)F)cc1Nc1nccc(NCc2ccc(S(N)(=O)=O)cc2)n1", "target": "BMP2K", "test": "radiometric", "conditions": "1 µM", "remaining activity": "86%"}
{"Structure (SMILES)": "O=[N+]([O-])c1ccc(S(=O)(=O)Oc2ccccc2C=NNS(=O)(=O)c2ccc3ccccc3c2)cc1", "target": "murC", "test": "absorbance", "conditions": "100 µM", "remaining activity": "75%"}
{"Structure (SMILES)": "CC(C)(C)c1nc(-c2cccc(NS(=O)(=O)c3c(F)cccc3F)c2F)c(-c2ccnc(N)n2)s1", "target": "ACVR2B", "test": "radiometric", "conditions": "1 µM", "remaining activity": "46%"}
{"Structure (SMILES)": "O=[N+]([O-])c1cccc(S(=O)(=O)Oc2ccccc2C=NNS(=O)(=O)c2ccc3ccccc3c2)c1", "target": "murC", "test": "absorbance", "conditions": "50 µM", "remaining activity": "65%"}
{"Structure (SMILES)": "COc1cc(Cl)c(C(=O)N[C@@H](CN[C@H]2CC[C@@H](N)CC2)Cc2ccc(C#N)cc2)cc1-c1ccc(CN[C@H](C)c2ccc(C)cc2)o1", "target": "MAPK/MAK/MRK overlapping kinase (MOK, Homo sapiens, UniProt Q9UQ07)", "conditions": "1 µM", "remaining activity": "102%"}
{"Structure (SMILES)": "O=[N+]([O-])c1ccccc1S(=O)(=O)Oc1ccccc1C=NNS(=O)(=O)c1ccc2ccccc2c1", "target": "murC", "test": "absorbance", "conditions": "50 µM", "remaining activity": "55%"}
{"Structure (SMILES)": "CCCOc1ccc(OC)c(F)c1C(=O)c1ccc(C(=O)N[C@@H]2CNC[C@H]2NC(=O)c2ccc3[nH]ncc3c2)cc1", "target": "Rho-associated protein kinase 2 (ROCK2, Homo sapiens, UniProt O75116)", "conditions": "50 nM", "remaining activity": "38%"}
{"Structure (SMILES)": "Cc1nn(CC(F)(F)F)cc1Nc1nccc(NCCCNC(=O)C2CCC2)n1", "target": "BMP2K", "test": "radiometric", "conditions": "1 µM", "remaining activity": "101%"}
{"Structure (SMILES)": "Nc1ncnc2occ(-c3ccc(NC(=O)Nc4cc(C(F)(F)F)ccc4F)cc3)c12", "target": "COQ8B", "conditions": "20 µM", "remaining activity": "24%"}
{"Structure (SMILES)": "Cc1nn(CC(F)(F)F)cc1Nc1nccc(NCCc2cnc[nH]2)n1", "target": "BMP2K", "test": "radiometric", "conditions": "1 µM", "remaining activity": "104%"}
{"Structure (SMILES)": "O=C(Nc1ccccc1C=NNS(=O)(=O)c1ccc2ccccc2c1)c1cc([N+](=O)[O-])cc([N+](=O)[O-])c1", "target": "murC", "test": "absorbance", "conditions": "100 µM", "remaining activity": "51%"}
{"Structure (SMILES)": "NS(=O)(=O)c1ccc(CNc2nc(Nc3cccc(CN4CCOCC4)c3)ncc2C2CC2)cc1", "target": "BMP2K", "test": "radiometric", "conditions": "1 µM", "remaining activity": "68%"}
{"Structure (SMILES)": "Cc1ccc(C(=O)Nc2ccc(CN3CCN(C)CC3)c(C(F)(F)F)c2)cc1C#Cc1cnc2cccnn12", "target": "COQ8B", "conditions": "23.5 nM", "remaining activity": "89%"}
